Key:
Conditions in all cases: stereoisomer not certain
[1] = biological target: OR8B12 (Homo sapiens) (UniProt Q8NGG6)
Outline: (§1)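 Transient luciferase assays in mammalian cell lines were common, though methods varied by source. The values come from published papers and their supplementary material, with extra details from the original authors when needed. Responsive refers to a measured signal the original authors judged statistically different from baseline, and non-responsive (inactive) to the remainder.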

[2] = biological target: OR8B2 (Homo sapiens) (UniProt Q96RD0)
Chain of OR8B2 (Homo sapiens) (Q96RD0 whole entry): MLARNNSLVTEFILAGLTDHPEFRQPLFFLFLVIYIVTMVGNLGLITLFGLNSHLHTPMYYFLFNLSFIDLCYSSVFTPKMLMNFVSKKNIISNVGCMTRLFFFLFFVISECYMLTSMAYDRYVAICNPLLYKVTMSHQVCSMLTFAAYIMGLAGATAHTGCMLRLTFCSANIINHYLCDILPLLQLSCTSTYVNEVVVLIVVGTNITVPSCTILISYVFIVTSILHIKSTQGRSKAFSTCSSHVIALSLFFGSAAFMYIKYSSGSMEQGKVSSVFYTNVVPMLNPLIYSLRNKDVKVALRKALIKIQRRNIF
Outline: as §1

[3] = biological target: OR8B3 (Homo sapiens) (UniProt Q8NGG8)
Chain of OR8B3 (Homo sapiens) (Q8NGG8 whole entry): as the sequence (Q96RD0 whole entry) above, with R24Q, I34V, T47I, N94Y, R100Q, T205I, T208M counted along it
Outline: as §1

[4] = biological target: OR8B4 (Homo sapiens) (UniProt Q96RC9)
Chain of OR8B4 (Homo sapiens) (Q96RC9 whole entry): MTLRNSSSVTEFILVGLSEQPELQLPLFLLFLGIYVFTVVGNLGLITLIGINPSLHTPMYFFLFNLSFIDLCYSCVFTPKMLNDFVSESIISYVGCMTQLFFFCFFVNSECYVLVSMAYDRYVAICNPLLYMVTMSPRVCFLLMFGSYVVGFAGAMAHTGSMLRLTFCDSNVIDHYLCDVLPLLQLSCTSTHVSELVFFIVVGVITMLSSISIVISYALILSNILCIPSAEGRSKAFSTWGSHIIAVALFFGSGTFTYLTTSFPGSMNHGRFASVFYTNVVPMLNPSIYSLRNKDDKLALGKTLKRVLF
Outline: as §1

[5] = tested on: OR8B2 L164F
Chain of OR8B2 L164F (as listed by the source, stated change not applied): as the sequence (Q96RD0 whole entry) above, with L164F counted along it
Outline: as §1

[6] = tested on: OR8B2 S273F
Chain of OR8B2 S273F (as listed by the source, stated change not applied): as the sequence (Q96RD0 whole entry) above, with S273F counted along it
Outline: as §1

[7] = tested on: OR8B3 H20R Q24R M114I
Outline: as §1

[8] = tested on: OR8B3 H20R Q24R Y113H
Outline: as §1

[9] = tested on: OR8B3 H20R Q24R
Outline: as §1

[10] = tested on: OR8B4
Chain of OR8B4 (as listed by the source): as the sequence (Q96RC9 whole entry) above, with E22G counted along it
Outline: as §1

Measured: odorant receptor agonist call;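 further: active if original authors judged signal statistically different from baseline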

Chain of OR8B12 (Homo sapiens) (Q8NGG6 whole entry): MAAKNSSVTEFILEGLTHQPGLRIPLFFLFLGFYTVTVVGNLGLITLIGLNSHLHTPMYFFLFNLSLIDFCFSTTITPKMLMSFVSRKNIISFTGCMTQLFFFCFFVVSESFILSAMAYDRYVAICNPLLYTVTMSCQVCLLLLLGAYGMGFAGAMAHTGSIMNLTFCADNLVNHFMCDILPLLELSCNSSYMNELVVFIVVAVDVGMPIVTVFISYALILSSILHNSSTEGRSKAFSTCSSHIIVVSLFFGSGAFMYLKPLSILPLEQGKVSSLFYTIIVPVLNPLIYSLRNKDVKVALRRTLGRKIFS

Cc1c([N+](=O)[O-])c(C)c([N+](=O)[O-])c(C(C)(C)C)c1[N+](=O)[O-]
inactive: [1] | [2] | [3] | [4]

C=CCOC(=O)Cc1ccccc1
inactive: all assays above

From the M2OR odorant receptor database
